Legend:
Rattus norvegicus [1] = test: Derived trabecular thickness (um) measured using micro Computed Tomography(CT) after a dose of 3000 ug/kg in Vertebral Bone; assay type: functional, Trabecula
How it was run: (§1)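 Micro-CT of the fifth lumbar vertebra, measuring cancellous bone volume and architecture. Rats were 6 months old, OVX 60 days before treatment, then dosed daily for 60 days. Test-agent doses were 10–3000 µg/kg, given as a once-daily subcutaneous injection; 6 mg/kg/day was given to the positive-control group. Groups were compared with vehicle by ANOVA plus LSD test.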

[2] = target: Prostaglandin E2 receptor EP2 subtype (Homo sapiens, UniProt P43116); test: In vitro binding at EP2 human prostaglandin receptor
How it was run: (§2)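 Receptors stably expressed in CHO cells, collected 4-5 days after seeding. Membranes made by lysis (Tris, EDTA, protease inhibitors) and 100000g pellet, then resuspended at 1 mg protein/mL in TME. Radioligands at 5 nM: [3H]PGE2 for EP2/EP3/EP4, [3H]Iloprost for IP, [3H]SQ-29548 for TP. Competition binding with filtration and counting.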

Rattus norvegicus [3] = test: connectivity density (mm-3) using micro Computed Tomography(CT) after a does of 30 ug/kg in Vertebral Bone; assay type: functional
How it was run: (§3)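 Rats were ovariectomized at 6 months of age and, after 60 days, dosed subcutaneously once daily for 60 days, with vehicle of acetate-buffered saline, methylcellulose and polysorbate. At necropsy the fifth lumbar vertebra was scanned by micro-CT to obtain cancellous architecture. Groups were 6-8 rats; results were compared to vehicle by ANOVA with least significant difference test.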

Rattus norvegicus [4] = test: Bone formation rate/bone volume (%/year) bone measured histomorphometrically after a dose of 1000 ug/kg in proximal tibial metaphysis; assay type: functional; details: at 1000 µg/kg
Rattus norvegicus [5] = test: Periosteal mineralizing surface (%) measured Histomorphometrically after a dose of 300 ug/kg in tibial diaphysis; assay type: functional
How it was run: (§4)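 Rats on natural chow (1.46% Ca) were bilaterally ovariectomized at 6 months and left untreated for 60 days. They then received once-daily subcutaneous doses for 60 days, with vehicle of acetate-buffered saline, methylcellulose and polysorbate. Xylenol orange (90 mg/kg) was given before treatment and calcein (10 mg/kg) 14 and 4 days before sacrifice. Tibiae were analysed by fluorescent histomorphometry, 6-8 rats/group, ANOVA/LSD vs vehicle.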

Rattus norvegicus [6] = test: Bone Volume /Tissue Volume (%)measured using micro Computed Tomography(CT) after a dose of 30 ug/kg in Vertebral Bone; assay type: functional; details: at 30 µg/kg
Rattus norvegicus [7] = test: Periosteal mineral apposition rate ([…]) measured Histomorphometrically after a dose of 100 ug/kg in tibial diaphysis; assay type: functional
How it was run: (§5)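 Six-month-old rats, bilaterally ovariectomized, 6-8 per group, on natural chow. After 60 days they received once-daily subcutaneous dosing for 60 days at 0.01–3.0 mg/kg. Vehicle was acetate-buffered saline with methylcellulose and polyoxyethylenesorbitan monooleate. Labels were xylenol orange 90 mg/kg before treatment and calcein 10 mg/kg 14 and 4 days before sacrifice. Tibial histomorphometry was read under fluorescent light, with ANOVA/LSD versus vehicle.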

Rattus norvegicus [8] = test: Directly measured thickness(um) using micro Computed Tomography(CT) after a dose of 100 ug/kg in Vertebral Bone; assay type: functional; how it was run: as §1
Rattus norvegicus [9] = test: Derived trabecular thickness (um) measured using micro Computed Tomography(CT) after a dose of 10 ug/kg in Vertebral Bone; assay type: functional, Trabecula; how it was run: as §1
Rattus norvegicus [10] = test: Derived trabecular thickness (um) measured using micro Computed Tomography(CT) after a dose of 1000 ug/kg in Vertebral Bone; assay type: functional, Trabecula; how it was run: as §1
Rattus norvegicus [11] = test: Mineralizing surface/bone surface(%) measured Histomorphometrically after a dose of 30 ug/kg in proximal tibial metaphysis; assay type: functional
How it was run: (§6)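 Ovariectomized six-month-old rats, 6-8 per group, were dosed subcutaneously once daily at 0.01–3.0 mg/kg for 60 days, starting 60 days after surgery. Vehicle was acetate-buffered saline, methylcellulose and polyoxyethylenesorbitan monooleate. Labels were xylenol orange 90 mg/kg pretreatment and calcein 10 mg/kg at 14 and 4 days before necropsy. Histomorphometry covered the proximal tibial metaphysis, 1–4 mm distal to the growth plate–metaphyseal junction. ANOVA/LSD versus vehicle.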

Rattus norvegicus [12] = test: Endosteal eroded surface(%) measured Histomorphometrically after a dose of 1000 ug/kg in tibial diaphysis; assay type: functional
How it was run: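 Tibial histomorphometry in 6-month-old rats, OVX 60 days before treatment, then daily injection for 60 days. Vehicle was acetate-buffered saline with methylcellulose and polyoxyethylenesorbitan monooleate. Rats received xylenol orange 90 mg/kg before treatment and calcein 10 mg/kg at 14 and 4 days pre-sacrifice. Rats were killed by cardiac puncture under ketamine/xylazine. Groups were compared with vehicle by ANOVA plus LSD test.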

Rattus norvegicus [13] = test: Derived trabecular no […]measured using micro Computed Tomography(CT) after a dose of 100 ug/kg in Vertebral Bone; assay type: functional, Trabecula; how it was run: as §1
Rattus norvegicus [14] = test: Periosteal mineralizing surface (%) measured Histomorphometrically after a dose of 1000 ug/kg in tibial diaphysis; assay type: functional; how it was run: as §4
Rattus norvegicus [15] = test: Directly measured thickness(um) using micro Computed Tomography(CT) after a dose of 300 ug/kg in Vertebral Bone; assay type: functional; how it was run: as §1
Rattus norvegicus [16] = test: Bone formation rate/bone volume (%/year)bone measured Histomorphometrically after a dose of 300 ug/kg in proximal tibial metaphysis; assay type: functional; details: at 300 µg/kg
Rattus norvegicus [17] = test: Bone formation rate/bone volume (%/year)bone measured Histomorphometrically after a dose of 10 ug/kg in proximal tibial metaphysis; assay type: functional; details: at 10 µg/kg
Rattus norvegicus [18] = test: Derived trabecular no […]measured using micro Computed Tomography(CT) after a dose of 30 ug/kg in Vertebral Bone; assay type: functional, Trabecula; how it was run: as §1
Rattus norvegicus [19] = test: Trabecular thickness […] measured Histomorphometrically after a dose of 300 ug/kg in proximal tibial metaphysis; assay type: functional, Trabecula
How it was run: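 Six-month-old rats were ovariectomized, and 60 days later daily subcutaneous dosing began for 60 days, with vehicle of acetate-buffered saline, methylcellulose and polysorbate. Xylenol orange (90 mg/kg) labelled bone pre-treatment and calcein (10 mg/kg) 14 and 4 days pre-sacrifice. Histomorphometry covered the proximal tibial metaphysis 1-4 mm distal to the growth plate-metaphyseal junction. Groups were 6-8 rats, compared by ANOVA/LSD vs vehicle.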

Rattus norvegicus [20] = test: Bone Volume /Tissue Volume (%)measured Histomorphometrically after a dose of 1000 ug/kg in proximal tibial metaphysis; assay type: functional; details: at 1000 µg/kg
Prostacyclin receptor = Prostacyclin receptor (Homo sapiens, UniProt P43119); test: In vitro binding at prostanoid IP receptor using [3H]iloprost as radioligand; how it was run: as §2
Rattus norvegicus [21] = test: Tissue area (mm) measured Histomorphometrically after a dose of 10 ug/kg in tibial diaphysis; assay type: functional; how it was run: as §4
Rattus norvegicus [22] = test: connectivity density (mm-3) using micro Computed Tomography(CT) after a does of 3000 ug/kg in Vertebral Bone; assay type: functional; how it was run: as §3
Rattus norvegicus [23] = test: Bone formation rate/tissue volume (%/year) bone measured histomorphometrically after a dose of 3000 ug/kg in proximal tibial metaphysis; assay type: functional; details: at 3000 µg/kg
Rattus norvegicus [24] = test: Mineralizing surface/bone surface(%) measured Histomorphometrically after a dose of 100 ug/kg in proximal tibial metaphysis; assay type: functional; how it was run: as §6
Rattus norvegicus [25] = test: Periosteal mineral apposition rate ([…]) measured Histomorphometrically after a dose of 10 ug/kg in tibial diaphysis; assay type: functional; how it was run: as §5
Rattus norvegicus [26] = test: Bone Volume /Tissue Volume (%)measured Histomorphometrically after a dose of 300 ug/kg in proximal tibial metaphysis; assay type: functional; details: at 300 µg/kg
Rattus norvegicus [27] = test: Directly measured thickness(um) using micro Computed Tomography(CT) after a dose of 10 ug/kg in Vertebral Bone; assay type: functional; how it was run: as §1

Sequence of Prostaglandin E2 receptor EP2 subtype (P43116 whole entry): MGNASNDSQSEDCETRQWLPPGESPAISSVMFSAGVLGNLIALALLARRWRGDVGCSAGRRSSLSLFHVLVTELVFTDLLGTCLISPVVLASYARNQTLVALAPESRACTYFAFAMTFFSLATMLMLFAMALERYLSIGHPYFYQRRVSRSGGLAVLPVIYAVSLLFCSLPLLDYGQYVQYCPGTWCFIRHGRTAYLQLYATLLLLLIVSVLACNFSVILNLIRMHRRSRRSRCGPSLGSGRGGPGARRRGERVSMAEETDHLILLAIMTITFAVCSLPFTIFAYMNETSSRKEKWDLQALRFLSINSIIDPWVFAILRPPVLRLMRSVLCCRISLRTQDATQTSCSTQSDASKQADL
Sequence of Prostacyclin receptor (P43119 whole entry): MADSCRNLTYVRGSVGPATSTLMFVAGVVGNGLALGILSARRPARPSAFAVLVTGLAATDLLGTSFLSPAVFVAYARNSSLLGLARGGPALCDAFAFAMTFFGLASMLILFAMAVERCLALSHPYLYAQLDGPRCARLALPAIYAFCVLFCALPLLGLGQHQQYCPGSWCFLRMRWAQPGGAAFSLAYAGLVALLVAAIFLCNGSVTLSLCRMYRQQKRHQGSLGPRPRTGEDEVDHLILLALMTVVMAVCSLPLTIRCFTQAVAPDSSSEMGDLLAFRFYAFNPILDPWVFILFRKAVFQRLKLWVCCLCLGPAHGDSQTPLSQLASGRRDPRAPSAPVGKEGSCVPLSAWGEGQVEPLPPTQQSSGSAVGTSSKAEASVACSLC

## CP(=O)(O)CCC/C=C\C[C@@H]1[C@@H](/C=C/[C@@H](O)COc2ccccc2)[C@H](O)C[C@@H]1O
Rattus norvegicus [1]
  Derived trabecular thickness: 83.8 µm
[2]
  IC50: > 10 µM
Rattus norvegicus [3]
  Connectivity density: 59.2 mm**-3
Rattus norvegicus [4]
  Activity: 251.82%
Rattus norvegicus [5]
  Periosteal mineralizing surface: 9.56%
Rattus norvegicus [6]
  Activity: 34.58%
Rattus norvegicus [7]
  Periosteal mineral apposition rate: 0.38 µm day-1
Rattus norvegicus [8]
  Directly measured thickness: 127 µm
Rattus norvegicus [9]
  Derived trabecular thickness: 73 µm
Rattus norvegicus [10]
  Derived trabecular thickness: 80.6 µm
Rattus norvegicus [11]
  Activity: 30.59%
Rattus norvegicus [12]
  Endosteal eroded surface: 2.74%
Rattus norvegicus [13]
  Derived trabecular number: 4.83 mm-1
Rattus norvegicus [14]
  Periosteal mineralizing surface: 10.35%
Rattus norvegicus [15]
  Directly measured thickness: 127 µm
Rattus norvegicus [16]
  Activity: 322.61%
Rattus norvegicus [17]
  Activity: 498.01%
Rattus norvegicus [18]
  Derived trabecular number: 4.44 mm-1
Rattus norvegicus [19]
  Trabecular thickness: 44 µm
Rattus norvegicus [20]
  Activity: 9.43%
Prostacyclin receptor
  IC50: > 10 µM
Rattus norvegicus [21]
  Tissue area: 5.09 mm
Rattus norvegicus [22]
  Connectivity density: 55.9 mm**-3
Rattus norvegicus [23]
  Activity: 20.13%
Rattus norvegicus [24]
  Activity: 27.11%
Rattus norvegicus [25]
  Periosteal mineral apposition rate: 0.49 µm day-1
Rattus norvegicus [26]
  Activity: 5.72%
Rattus norvegicus [27]
  Directly measured thickness: 118 µm
